Measurements: ChEMBL document CHEMBL1275484, “Rifampin and rifaximin resistance in clinical isolates of Clostridium difficile” (Antimicrob Agents Chemother, 2008)
≈ marks a conversion by molar mass, not a printed value.

Experiments:
Assay type in all cases: functional
[1] = tested on: Clostridioides difficile; test: Antimicrobial activity against Clostridium difficile isolate 30 by Etest
Outline: (§1)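 Rifampin MIC by Etest strip on brucella blood agar, run per the strip maker's instructions. Isolates were HindIII REA-typed clinical C. difficile.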

[2] = tested on: Clostridioides difficile; test: Antimicrobial activity against Clostridium difficile isolate 46 by Etest
Outline: (§2)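 Rifampin Etest strips were run on brucella blood agar following the manufacturer's instructions to give an MIC. Clinical isolates were typed by HindIII REA.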

[3] = tested on: Clostridioides difficile; test: Antimicrobial activity against rifaximin-resistant Clostridium difficile isolate 4 expressing RpoB S488T and R505K mutants by Etest
Outline: (§3)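 Rifampin Etest on clinical C. difficile isolates typed by HindIII REA, run per the strip manufacturer's instructions on brucella blood agar, with the MIC read from the strip.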

[4] = tested on: Clostridioides difficile; test: Antimicrobial activity against Clostridium difficile isolate 3 by agar dilution method
Outline: (§4)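 MIC by CLSI reference agar dilution for anaerobes, with endpoints read per M11-A7 and C. difficile […] as control. Rifaximin was dissolved in methanol, diluted in 0.1 M phosphate buffer pH 7.4 plus 0.45% SDS, and tested at 0.0009–256 μg/ml. Rifampin was dissolved in methanol, diluted in water, and tested at 0.00001–256 μg/ml.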

[5] = tested on: Clostridioides difficile; test: Antimicrobial activity against Clostridium difficile isolate 32 by agar dilution method; outline: as §4
[6] = tested on: Clostridioides difficile; test: Antimicrobial activity against Clostridium difficile isolate 42 by Etest; outline: as §2
[7] = tested on: Clostridioides difficile; test: Antimicrobial activity against Clostridium difficile isolate 31 by Etest; outline: as §1
[8] = tested on: Clostridioides difficile; test: Antimicrobial activity against Clostridium difficile isolate 74 by Etest
Outline: (§5)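 Rifampin MIC by Etest on brucella blood agar, run per the strip manufacturer's instructions, against clinical isolates typed by HindIII REA.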

[9] = tested on: Clostridioides difficile; test: Antimicrobial activity against Clostridium difficile isolate 10 by Etest; outline: as §1
[10] = tested on: Clostridioides difficile; test: Antimicrobial activity against Clostridium difficile isolate 5 by Etest; outline: as §2
[11] = tested on: Clostridioides difficile; test: Antimicrobial activity against Clostridium difficile isolate 41 by Etest; outline: as §2
[12] = tested on: Clostridioides difficile; test: Antimicrobial activity against Clostridium difficile isolate 6 by Etest; outline: as §2
[13] = tested on: Clostridioides difficile; test: Antimicrobial activity against Clostridium difficile isolate 52 by agar dilution method
Outline: (§6)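 CLSI reference agar dilution method for anaerobes, with endpoints read per guideline M11-A7. Rifaximin was dissolved in methanol, diluted in 0.1 M phosphate buffer (pH 7.4) with 0.45% SDS, and tested at 0.0009–256 μg/ml. Rifampin was dissolved in methanol, diluted in water, and tested at 0.00001–256 μg/ml. C. difficile ATCC […] served as control. Isolates were typed by HindIII REA.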

[14] = tested on: Clostridioides difficile; test: Antimicrobial activity against Clostridium difficile isolate 34 by Etest; outline: as §1
[15] = tested on: Clostridioides difficile; test: Antimicrobial activity against Clostridium difficile isolate 29 by Etest; outline: as §1
[16] = tested on: Clostridioides difficile; test: Antimicrobial activity against Clostridium difficile isolate 2 by Etest; outline: as §1
[17] = tested on: Clostridioides difficile; test: Antimicrobial activity against rifaximin-resistant Clostridium difficile isolate 12 expressing RpoB H502N and R505K mutants by agar dilution method
Outline: as §4, with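 “MICs were found” for “MIC”, “by the” for “by”, “dilution method” for “dilution”, “with” for “plus”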

[18] = tested on: Clostridioides difficile; test: Antimicrobial activity against Clostridium difficile isolate 6 by agar dilution method; outline: as §6
[19] = tested on: Clostridioides difficile; test: Antimicrobial activity against Clostridium difficile isolate 13 by agar dilution method; outline: as §4
[20] = tested on: Clostridioides difficile; test: Antimicrobial activity against rifaximin-resistant Clostridium difficile isolate 17 expressing RpoB H502N and I548M mutants by agar dilution method
Outline: as §4, with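 “MICs were found” for “MIC”, “by the” for “by”, “dilution method” for “dilution”, “with” for “plus”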

[21] = tested on: Clostridioides difficile; test: Antimicrobial activity against Clostridium difficile isolate 58 by agar dilution method; outline: as §6
[22] = tested on: Clostridioides difficile; test: Antimicrobial activity against Clostridium difficile isolate 16 by agar dilution method; outline: as §4
[23] = tested on: Clostridioides difficile; test: Antimicrobial activity against Clostridium difficile isolate 55 by Etest; outline: as §2
[24] = tested on: Clostridioides difficile; test: Antimicrobial activity against Clostridium difficile isolate 44 by Etest; outline: as §2
[25] = tested on: Clostridioides difficile; test: Antimicrobial activity against Clostridium difficile isolate 28 by Etest; outline: as §1
[26] = tested on: Clostridioides difficile; test: Antimicrobial activity against Clostridium difficile isolate 45 by Etest; outline: as §2
[27] = tested on: Clostridioides difficile; test: Antimicrobial activity against Clostridium difficile isolate 38 by Etest; outline: as §1
[28] = tested on: Clostridioides difficile; test: Antimicrobial activity against Clostridium difficile isolate 72 by agar dilution method
Outline: (§7)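 CLSI reference agar dilution for anaerobes, with endpoints read per guideline M11-A7. Rifaximin was dissolved in methanol, diluted in 0.1 M phosphate buffer pH 7.4 with 0.45% SDS, and tested at 0.0009–256 μg/ml. Rifampin was dissolved in methanol, diluted in water, and tested at 0.00001–256 μg/ml. Control strain: C. difficile ATCC […]. Isolates were typed by HindIII REA.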

[29] = tested on: Clostridioides difficile; test: Antimicrobial activity against Clostridium difficile isolate 38 by agar dilution method; outline: as §6
[30] = tested on: Clostridioides difficile; test: Antimicrobial activity against Clostridium difficile isolate 27 by agar dilution method; outline: as §4
[31] = tested on: Clostridioides difficile; test: Antimicrobial activity against Clostridium difficile isolate 23 by agar dilution method; outline: as §4
[32] = tested on: Clostridioides difficile; test: Antimicrobial activity against Clostridium difficile isolate 32 by Etest; outline: as §1
[33] = tested on: Clostridioides difficile; test: Antimicrobial activity against Clostridium difficile isolate 9 by Etest; outline: as §5
[34] = tested on: Clostridioides difficile; test: Antimicrobial activity against Clostridium difficile isolate 48 by agar dilution method; outline: as §6
[35] = tested on: Clostridioides difficile; test: Antimicrobial activity against Clostridium difficile isolate 35 by agar dilution method; outline: as §4
[36] = tested on: Clostridioides difficile; test: Antimicrobial activity against Clostridium difficile isolate 69 by agar dilution method; outline: as §7
[37] = tested on: Clostridioides difficile; test: Antimicrobial activity against Clostridium difficile isolate 77 by Etest; outline: as §5
[38] = tested on: Clostridioides difficile; test: Antimicrobial activity against Clostridium difficile isolate 44 by agar dilution method; outline: as §6
[39] = tested on: Clostridioides difficile; test: Antimicrobial activity against Clostridium difficile isolate 14 by agar dilution method; outline: as §4
[40] = tested on: Clostridioides difficile; test: Antimicrobial activity against Clostridium difficile isolate 54 by agar dilution method; outline: as §6
[41] = tested on: Clostridioides difficile; test: Antimicrobial activity against Clostridium difficile isolate 27 by Etest; outline: as §1
[42] = tested on: Clostridioides difficile; test: Antimicrobial activity against rifaximin-resistant Clostridium difficile isolate 26 expressing RpoB R505K mutant by Etest; outline: as §3
[43] = tested on: Clostridioides difficile; test: Antimicrobial activity against Clostridium difficile isolate 20 by Etest; outline: as §1
[44] = tested on: Clostridioides difficile; test: Antimicrobial activity against rifaximin-resistant Clostridium difficile isolate 26 expressing RpoB R505K mutant by agar dilution method
Outline: as §4, with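 “MICs were found” for “MIC”, “by the” for “by”, “dilution method” for “dilution”, “with” for “plus”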

[45] = tested on: Clostridioides difficile; test: Antimicrobial activity against Clostridium difficile isolate 15 by agar dilution method; outline: as §4
[46] = tested on: Clostridioides difficile; test: Antimicrobial activity against Clostridium difficile isolate 48 by Etest; outline: as §2
[47] = tested on: Clostridioides difficile; test: Antimicrobial activity against Clostridium difficile isolate 25 by agar dilution method; outline: as §4
[48] = tested on: Clostridioides difficile; test: Antimicrobial activity against Clostridium difficile isolate 59 by agar dilution method; outline: as §6
[49] = tested on: Clostridioides difficile; test: Antimicrobial activity against rifaximin-resistant Clostridium difficile isolate 66 expressing RpoB D492N and R505K mutants by Etest; outline: as §3
[50] = tested on: Clostridioides difficile; test: Antimicrobial activity against rifaximin-resistant Clostridium difficile isolate 22 expressing RpoB H502N and R505K mutants by agar dilution method
Outline: as §4, with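 “MICs were found” for “MIC”, “by the” for “by”, “dilution method” for “dilution”, “with” for “plus”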

[51] = tested on: Clostridioides difficile; test: Antimicrobial activity against Clostridium difficile isolate 45 by agar dilution method; outline: as §6

SMILES: CO[C@H]1/C=C/O[C@@]2(C)Oc3c(C)c(O)c4c(O)c(c(/C=N/N5CCN(C)CC5)c(O)c4c3C2=O)NC(=O)/C(C)=C\C=C\[C@H](C)[C@H](O)[C@@H](C)[C@@H](O)[C@@H](C)[C@H](OC(C)=O)[C@@H]1C [RIFAMPIN]
- MIC [1]: < 2 ng/mL
- MIC [2]: < 2 ng/mL
- MIC [3]: > 32000 ng/mL
- MIC [4]: 0.06 ng/mL (≈ 0.0729 nM)
- MIC [5]: 0.9 ng/mL (≈ 1.09 nM)
- MIC [6]: < 2 ng/mL
- MIC [7]: < 2 ng/mL
- MIC [8]: < 2 ng/mL
- MIC [9]: 16 ng/mL (≈ 19.4 nM)
- MIC [10]: < 2 ng/mL
- MIC [11]: < 2 ng/mL
- MIC [12]: < 2 ng/mL
- MIC [13]: 1.9 ng/mL (≈ 2.31 nM)
- MIC [14]: 4 ng/mL (≈ 4.86 nM)
- MIC [15]: < 2 ng/mL
- MIC [16]: < 2 ng/mL
- MIC [17]: > 256000 ng/mL
- MIC [18]: 0.06 ng/mL (≈ 0.0729 nM)
- MIC [19]: 0.09 ng/mL (≈ 0.109 nM)
- MIC [20]: > 256000 ng/mL
- MIC [21]: 0.9 ng/mL (≈ 1.09 nM)
- MIC [22]: 0.9 ng/mL (≈ 1.09 nM)
- MIC [23]: < 2 ng/mL
- MIC [24]: < 2 ng/mL
- MIC [25]: < 2 ng/mL
- MIC [26]: < 2 ng/mL
- MIC [27]: < 2 ng/mL
- MIC [28]: 0.06 ng/mL (≈ 0.0729 nM)
- MIC [29]: 0.4 ng/mL (≈ 0.486 nM)
- MIC [30]: 0.4 ng/mL (≈ 0.486 nM)
- MIC [31]: 0.9 ng/mL (≈ 1.09 nM)
- MIC [32]: < 2 ng/mL
- MIC [33]: 3 ng/mL (≈ 3.65 nM)
- MIC [34]: 0.9 ng/mL (≈ 1.09 nM)
- MIC [35]: 0.9 ng/mL (≈ 1.09 nM)
- MIC [36]: 0.06 ng/mL (≈ 0.0729 nM)
- MIC [37]: < 2 ng/mL
- MIC [38]: 0.9 ng/mL (≈ 1.09 nM)
- MIC [39]: 0.9 ng/mL (≈ 1.09 nM)
- MIC [40]: 0.9 ng/mL (≈ 1.09 nM)
- MIC [41]: < 2 ng/mL
- MIC [42]: > 32000 ng/mL
- MIC [43]: < 2 ng/mL
- MIC [44]: 128000 ng/mL (≈ 156000 nM)
- MIC [45]: 0.9 ng/mL (≈ 1.09 nM)
- MIC [46]: < 2 ng/mL
- MIC [47]: 0.9 ng/mL (≈ 1.09 nM)
- MIC [48]: 0.9 ng/mL (≈ 1.09 nM)
- MIC [49]: > 32000 ng/mL
- MIC [50]: > 256000 ng/mL
- MIC [51]: 0.9 ng/mL (≈ 1.09 nM)
